Measurements taken from ChEMBL document CHEMBL4689842, “EUbOPEN Chemogenomics Library wave 1” (2021).

How the values were obtained:
Type in all cases: toxicity, cell-based
Fibroblast = assay: Incucyte cell viability with human fibroblast; details: 10 µM, compound concentration 10 uM; also: filed as whole numbers so only -1 and 0 and 1 occur
HEK-293T = assay: Incucyte cell viability with HEK293T; details: human, 10 µM, compound concentration 10 uM; also: filed as whole numbers so only -1 and 0 and 1 occur
U2OS [1] = assay: Incucyte cell viability with U2OS; details: human, 10 µM, compound concentration 10 uM; also: filed as whole numbers so only -1 and 0 and 1 occur
U2OS [2] = assay: Multiplex assay against U2OS; details: human
Summary of the method: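 Per cents of healthy-nucleus cells form the tubulin, mitochondrial-mass and membrane-permeability phenotype values. Live cells were stained at seeding with Hoechst33342, BioTracker Green Microtubule Cytoskeleton Dye, MitoTracker Red and Annexin V Alexa Fluor 680. After compound addition they were imaged on a CQ1 microscope at 37°C and 5% CO2, and CellPathfinder machine-learning gating split them into Hoechst high-intensity objects or normal cells, normal cells into healthy, pyknosed or fragmented nuclei, and pyknosed cells into mitotic or apoptotic.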

[3] = 6 h, replicate number 1, timepoint 6 hours
[4] = 12 h, replicate number 1, timepoint 12 hours
[5] = 12 h, replicate number 2, timepoint 12 hours
[6] = 18 h, replicate number 1, timepoint 18 hours
[7] = 24 h, replicate number 1, timepoint 24 hours
[8] = 12 h, 1 µM, compound concentration 1 uM, replicate 1
[9] = 12 h, 1 µM, compound concentration 1 uM, replicate 2
[10] = 12 h, 10 µM, compound concentration 10 uM, replicate 1
[11] = 12 h, 10 µM, compound concentration 10 uM, replicate 2
[12] = 24 h, 1 µM, compound concentration 1 uM, replicate 1
[13] = 24 h, 1 µM, compound concentration 1 uM, replicate 2
[14] = 24 h, 10 µM, compound concentration 10 uM, replicate 1
[15] = 24 h, 10 µM, compound concentration 10 uM, replicate 2

Cc1cn(-c2cc(NC(=O)c3ccc4c(c3)CN(c3cncnc3)C[C@@H]4C)cc(C(F)(F)F)c2)cn1
Growth Rate (Fibroblast; 0 h, replicate number 2, timepoint 0 hours): 0 | Growth Rate (Fibroblast; [3]): 0 | Growth Rate (Fibroblast; [4]): 0 | Growth Rate (Fibroblast; [5]): 1 | Growth Rate (Fibroblast; [6]): 0 | Growth Rate (Fibroblast; [7]): 0 | Growth Rate (HEK-293T; [3]): 0 | Growth Rate (HEK-293T; [4]): 0 | Growth Rate (HEK-293T; [6]): 0 | Growth Rate (HEK-293T; [7]): 0 | Growth Rate (U2OS [1]; 0 h, replicate number 1, timepoint 0 hours): 0 | Growth Rate (U2OS [1]; [3]): 0 | Growth Rate (U2OS [1]; [4]): 0 | Growth Rate (U2OS [1]; [5]): 1 | Growth Rate (U2OS [1]; [6]): 0 | Growth Rate (U2OS [1]; [7]): 0 | Population Apoptotic (%) (U2OS [2]; [8]): 56% | Population Healthy Nuclei (%) (U2OS [2]; [8]): 81% | Population Hoechst High Intensity Objects (%) (U2OS [2]; [8]): 7% | Population Membrane Permeable-Phenotype (%) (U2OS [2]; [8]): 6% | Population Mitochondria Different-Phenotype (%) (U2OS [2]; [8]): 23% | Population Mitotic Cells (%) (U2OS [2]; [8]): 43% | Population Normal (%) (U2OS [2]; [8]): 92% | Population Pyknosed Nuclei (%) (U2OS [2]; [8]): 11% | Population Tubulin-Different-Phenotype (%) (U2OS [2]; [8]): 33% | Total Cell Count (U2OS [2]; [8]): 149 | Population Apoptotic (%) (U2OS [2]; [9]): 0% | Population Fragmented Nuclei (%) (U2OS [2]; [9]): 7% | Population Healthy Nuclei (%) (U2OS [2]; [9]): 86% | Population Hoechst High Intensity Objects (%) (U2OS [2]; [9]): 16% | Population Membrane Permeable-Phenotype (%) (U2OS [2]; [9]): 11% | Population Mitochondria Different-Phenotype (%) (U2OS [2]; [9]): 30% | Population Mitotic Cells (%) (U2OS [2]; [9]): 100% | Population Normal (%) (U2OS [2]; [9]): 83% | Population Pyknosed Nuclei (%) (U2OS [2]; [9]): 6% | Population Tubulin-Different-Phenotype (%) (U2OS [2]; [9]): 19% | Total Cell Count (U2OS [2]; [9]): 116 | Population Apoptotic (%) (U2OS [2]; [10]): 33% | Population Fragmented Nuclei (%) (U2OS [2]; [10]): 7% | Population Healthy Nuclei (%) (U2OS [2]; [10]): 84% | Population Hoechst High Intensity Objects (%) (U2OS [2]; [10]): 3% | Population Membrane Permeable-Phenotype (%) (U2OS [2]; [10]): 40% | Population Mitochondria Different-Phenotype (%) (U2OS [2]; [10]): 17% | Population Mitotic Cells (%) (U2OS [2]; [10]): 66% | Population Normal (%) (U2OS [2]; [10]): 96% | Population Pyknosed Nuclei (%) (U2OS [2]; [10]): 7% | Population Tubulin-Different-Phenotype (%) (U2OS [2]; [10]): 16% | Total Cell Count (U2OS [2]; [10]): 198 | Population Apoptotic (%) (U2OS [2]; [11]): 66% | Population Fragmented Nuclei (%) (U2OS [2]; [11]): 10% | Population Healthy Nuclei (%) (U2OS [2]; [11]): 87% | Population Hoechst High Intensity Objects (%) (U2OS [2]; [11]): 15% | Population Membrane Permeable-Phenotype (%) (U2OS [2]; [11]): 24% | Population Mitochondria Different-Phenotype (%) (U2OS [2]; [11]): 26% | Population Mitotic Cells (%) (U2OS [2]; [11]): 33% | Population Normal (%) (U2OS [2]; [11]): 84% | Population Pyknosed Nuclei (%) (U2OS [2]; [11]): 3% | Population Tubulin-Different-Phenotype (%) (U2OS [2]; [11]): 17% | Total Cell Count (U2OS [2]; [11]): 118 | Population Apoptotic (%) (U2OS [2]; [12]): 45% | Population Fragmented Nuclei (%) (U2OS [2]; [12]): 6% | Population Healthy Nuclei (%) (U2OS [2]; [12]): 83% | Population Hoechst High Intensity Objects (%) (U2OS [2]; [12]): 3% | Population Membrane Permeable-Phenotype (%) (U2OS [2]; [12]): 6% | Population Mitotic Cells (%) (U2OS [2]; [12]): 55% | Population Normal (%) (U2OS [2]; [12]): 96% | Population Pyknosed Nuclei (%) (U2OS [2]; [12]): 9% | Population Tubulin-Different-Phenotype (%) (U2OS [2]; [12]): 42% | Total Cell Count (U2OS [2]; [12]): 210 | Population Apoptotic (%) (U2OS [2]; [13]): 42% | Population Fragmented Nuclei (%) (U2OS [2]; [13]): 9% | Population Healthy Nuclei (%) (U2OS [2]; [13]): 85% | Population Hoechst High Intensity Objects (%) (U2OS [2]; [13]): 6% | Population Membrane Permeable-Phenotype (%) (U2OS [2]; [13]): 12% | Population Mitochondria Different-Phenotype (%) (U2OS [2]; [13]): 26% | Population Mitotic Cells (%) (U2OS [2]; [13]): 57% | Population Normal (%) (U2OS [2]; [13]): 93% | Population Pyknosed Nuclei (%) (U2OS [2]; [13]): 5% | Population Tubulin-Different-Phenotype (%) (U2OS [2]; [13]): 34% | Total Cell Count (U2OS [2]; [13]): 143 | Population Apoptotic (%) (U2OS [2]; [14]): 42% | Population Fragmented Nuclei (%) (U2OS [2]; [14]): 6% | Population Healthy Nuclei (%) (U2OS [2]; [14]): 85% | Population Hoechst High Intensity Objects (%) (U2OS [2]; [14]): 4% | Population Membrane Permeable-Phenotype (%) (U2OS [2]; [14]): 28% | Population Mitochondria Different-Phenotype (%) (U2OS [2]; [14]): 14% | Population Mitotic Cells (%) (U2OS [2]; [14]): 57% | Population Normal (%) (U2OS [2]; [14]): 95% | Population Pyknosed Nuclei (%) (U2OS [2]; [14]): 7% | Population Tubulin-Different-Phenotype (%) (U2OS [2]; [14]): 12% | Total Cell Count (U2OS [2]; [14]): 254 | Population Apoptotic (%) (U2OS [2]; [15]): 22% | Population Fragmented Nuclei (%) (U2OS [2]; [15]): 8% | Population Healthy Nuclei (%) (U2OS [2]; [15]): 84% | Population Hoechst High Intensity Objects (%) (U2OS [2]; [15]): 6% | Population Membrane Permeable-Phenotype (%) (U2OS [2]; [15]): 20% | Population Mitochondria Different-Phenotype (%) (U2OS [2]; [15]): 22% | Population Mitotic Cells (%) (U2OS [2]; [15]): 77% | Population Normal (%) (U2OS [2]; [15]): 93% | Population Tubulin-Different-Phenotype (%) (U2OS [2]; [15]): 10% | Total Cell Count (U2OS [2]; [15]): 128
